Publication PMC6205205 (Medicinal chemistry (Shariqah (United Arab Emirates)), 2018)
“Also recorded” adds a separate entry of the source. Each block holds one molecule with its values, some of them ahead of it.

Legend:
[1] = target: T1, IDH1(R132H) (Homo sapiens, UniProt O75874, R132H); experiment: IDH1; format: biochemical; details: for Inhibitory activity against IDH1(R132H), in words: compound screening at 50 μM
[2] = target: WT IDH1 (Homo sapiens, UniProt O75874); experiment: Enzyme inhibition of wild-type IDH1; format: biochemical
WT IDH1, sequence (O75874 whole entry): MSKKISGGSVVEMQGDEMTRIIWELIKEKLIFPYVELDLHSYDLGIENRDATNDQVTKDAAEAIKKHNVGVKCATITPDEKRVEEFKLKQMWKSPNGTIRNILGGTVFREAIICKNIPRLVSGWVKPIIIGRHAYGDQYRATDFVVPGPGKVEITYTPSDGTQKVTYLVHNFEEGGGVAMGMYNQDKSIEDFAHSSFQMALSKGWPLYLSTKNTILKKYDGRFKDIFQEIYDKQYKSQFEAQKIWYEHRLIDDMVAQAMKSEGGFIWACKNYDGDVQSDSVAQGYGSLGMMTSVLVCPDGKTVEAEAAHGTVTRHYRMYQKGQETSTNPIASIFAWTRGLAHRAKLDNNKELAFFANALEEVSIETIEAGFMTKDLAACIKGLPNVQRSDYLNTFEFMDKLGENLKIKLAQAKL

[3] = target: R132C IDH1 (Homo sapiens, UniProt O75874, R132C); experiment: Enzyme inhibition of R132C mutant IDH1; format: biochemical
R132C IDH1, sequence (O75874 whole entry R132C): as the sequence (O75874 whole entry) above, with R132C counted along it

[4] = test system: BT142 glioma cells with R132H IDH1 mutation; experiment: Inhibition of proliferation of glioma stem-like cells; format: cell-based, human; details: 5 μM, 14 days treatment
How it was run: (§1)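 Patient-derived glioma cells grown as neurospheres in serum-free medium at 37 °C, 5% CO₂, 100% humidity. Cells seeded at 2000/well and exposed to increasing concentrations of test compound for 14 days. Viability read by Cell Counting Kit-8 following the kit protocol.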

[5] = test system: BXD-3752 glioma cells without IDH1 mutation; experiment: as above; format: cell-based, human; details: 5 μM, 14 days treatment, no IDH1 mutation
How it was run: as §1

[6] = target: T1, IDH1(R132H); experiment: Steady-state kinetic study, mode of inhibition; format: biochemical
How it was run: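 IDH1(R132H) was expressed in E. coli and purified. Initial velocities were taken as the linear rate of NADPH consumption, followed by UV absorbance at 340 nm. Test compound, α-KG and NADPH levels were each varied. Data were fitted to competitive, noncompetitive and uncompetitive models, and the best model was chosen by highest R² and lowest AICc.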

T1 sequence (O75874 whole entry R132H): as the sequence (O75874 whole entry) above, with R132H counted along it

Compound: O=S(=O)(Nc1cc(Oc2ccccc2)c(O)c2ccccc12)c1ccc(Br)cc1 [Compound 1, 4-bromo-N-(4-hydroxy-3-phenoxynaphthalen-1-yl)benzenesulfonamide]
Ki [1]: 8.2 µM

Compound: O=S(=O)(Nc1cc(Br)c(O)c2ccccc12)c1ccc(Br)cc1 [Compound 2, 4-bromo-N-(3-bromo-4-hydroxynaphthalen-1-yl)benzenesulfonamide]
Ki [1]: 4.1 µM
Fold increased inhibitory activity relative to compound 1 ([1]; IDH1(R132H), vs compound 1): ~ 2 fold
Ki [2]: > 50 µM
Ki [3]: > 50 µM

Compound: Cc1ccc(-c2cc(NS(=O)(=O)c3ccc(C)cc3)c3ccccc3c2O)cc1 [Compound 3, N-(4-hydroxy-3-(p-tolyl)naphthalen-1-yl)-4-methylbenzenesulfonamide]
Inhibitory activity against IDH1(R132H), in words [1]: inactive
Activity against proliferation of BT142 glioma cells [4]: did not exhibit activity
Activity against proliferation of BXD-3752 glioma cells [5]: did not exhibit activity

Compound: O=S(=O)(Nc1cc(-c2ccc3ccccc3c2)c(O)c2ccccc12)c1ccc(Br)cc1 [Compound 4, 4-bromo-N-(1-hydroxy-[2,2’-binaphthalen]-4-yl)benzenesulfonamide]
Inhibitory activity against IDH1(R132H), in words [1]: inactive

Compound: O=C(O)CCc1cc(NS(=O)(=O)c2ccc(Br)cc2)c2ccccc2c1O [Compound 5, 3-(4-((4-bromophenyl)sulfonamido)-1-hydroxynaphthalen-2-yl)propanoic acid]
Ki [1]: 17.5 µM

Compound: O=P(O)(O)CCc1cc(NS(=O)(=O)c2ccc(Br)cc2)c2ccccc2c1O [Compound 6, (2-(4-((4-bromophenyl)sulfonamido)-1-hydroxynaphthalen-2-yl)ethyl)phosphonic acid]
Ki [1]: 2.4 µM

Compound: COc1ccc(S(=O)(=O)Nc2cc(CCC(=O)O)c(O)c3ccccc23)cc1 [Compound 7, 3-(1-hydroxy-4-((4-methoxyphenyl)sulfonamido)naphthalen-2-yl)propanoic acid]
Ki [1]: 10.2 µM

Compound: O=S(=O)(Nc1cc(Br)c(O)c2ccccc12)c1ccc(F)cc1 [Compound 8, N-(3-bromo-4-hydroxynaphthalen-1-yl)-4-fluorobenzenesulfonamide]
Ki [1]: ~25 µM

Compound: Cc1ccc(S(=O)(=O)Nc2cc(Br)c(O)c3ccccc23)cc1 [Compound 9, N-(3-bromo-4-hydroxynaphthalen-1-yl)-4-methylbenzenesulfonamide]
Ki [1]: 1.2 µM
Fold more active than compound 2 ([1]; IDH1(R132H), vs compound 2): ~ 4 ×
Mode of inhibition against the cofactor NADPH ([6]; variable NADPH, Michaelis-Menten plot): noncompetitive mode of action; also recorded: non-competitive inhibitor
Mode of inhibition against the substrate α-KG ([6]; variable α-KG, Lineweaver-Burk plot): competitive inhibitor
Ki [2]: > 50 µM
Ki [3]: > 50 µM
Activity against proliferation of BT142 glioma cells [4]: strongly inhibited the growth; also recorded: strong activity
Activity against proliferation of BXD-3752 glioma cells [5]: did not show activity; also recorded: did not significantly affect growth

Compound: Cc1ccc(S(=O)(=O)Nc2ccc(O)c3ccccc23)cc1 [Compound 12, N-(4-hydroxynaphthalen-1-yl)-4-methylbenzenesulfonamide]
Ki [1]: 6.8 µM
Fold less active than compound 9 ([1]; IDH1(R132H), vs compound 9): ~ 6 fold

Second part, led by results:

Ki [1]: 0.6 µM
Ki [2]: > 50 µM
Ki [3]: 36 µM
Compound: O=S(=O)(Nc1cc(Br)c(O)c2ccccc12)c1ccc(-c2ccccc2)cc1 [Compound 10, N-(3-bromo-4-hydroxynaphthalen-1-yl)-[1,1’-biphenyl]-4-sulfonamide]
Activity against proliferation of BT142 glioma cells [4]: strongly inhibited the growth; also recorded: strong activity
Activity against proliferation of BXD-3752 glioma cells [5]: did not show activity; also recorded: did not significantly affect growth

Ki [1]: 0.8 µM
Ki [2]: > 50 µM
Ki [3]: > 50 µM
Compound: O=S(=O)(Nc1cc(Br)c(O)c2ccccc12)c1ccc2ccccc2c1 [Compound 11, N-(3-bromo-4-hydroxynaphthalen-1-yl)naphthalene-2-sulfonamide]

Ki [1]: 11.1 µM
Compound: O=S(=O)(Nc1ccc(O)c2ccccc12)c1ccccc1 [Compound 13, N-(4-hydroxynaphthalen-1-yl)benzenesulfonamide]

Inhibitory activity against IDH1(R132H), in words [1]: Devoid of activity
Compound: O=S(=O)(Nc1ccc(O)c(Oc2ccccc2)c1)c1ccc(Br)cc1 [Compound 14, 4-bromo-N-(4-hydroxy-3-phenoxyphenyl)benzenesulfonamide]

Ki [1]: 7.3 µM
Compound: O=S(=O)(Nc1ccc(O)cc1)c1ccc(Br)cc1 [Compound 17, 4-bromo-N-(4-hydroxyphenyl)benzenesulfonamide]

Ki [1]: 9 µM
Compound: O=S(=O)(Nc1cccc(Br)c1)c1ccc(Br)cc1 [Compound 18, 4-bromo-N-(3-bromophenyl)benzenesulfonamide]

Inhibitory activity against IDH1(R132H), in words [1]: inactive
Compound: O=S(=O)(Nc1ccccc1)c1ccc(Br)cc1 [Compound 19, 4-bromo-N-phenylbenzenesulfonamide]

Ki [1]: 16.1 µM
Compound: O=S(=O)(Nc1ccc(F)c(Cl)c1)c1ccc(Br)cc1 [Compound 20, 4-bromo-N-(3-chloro-4-fluorophenyl)benzenesulfonamide]
